This is an account of results in ChEMBL document CHEMBL1146083, “Novel potent and efficacious nonpeptidic urotensin II receptor agonists” (J Med Chem, 2006).

The structures appear in SMILES notation. Activity calls are given as the source filed them. The calls are words filed in the database; no cut-off is given here.

Assay [1] deals with T1, Urotensin-2 receptor (Homo sapiens) (UniProt Q9UKP6).
T1 sequence (whole entry): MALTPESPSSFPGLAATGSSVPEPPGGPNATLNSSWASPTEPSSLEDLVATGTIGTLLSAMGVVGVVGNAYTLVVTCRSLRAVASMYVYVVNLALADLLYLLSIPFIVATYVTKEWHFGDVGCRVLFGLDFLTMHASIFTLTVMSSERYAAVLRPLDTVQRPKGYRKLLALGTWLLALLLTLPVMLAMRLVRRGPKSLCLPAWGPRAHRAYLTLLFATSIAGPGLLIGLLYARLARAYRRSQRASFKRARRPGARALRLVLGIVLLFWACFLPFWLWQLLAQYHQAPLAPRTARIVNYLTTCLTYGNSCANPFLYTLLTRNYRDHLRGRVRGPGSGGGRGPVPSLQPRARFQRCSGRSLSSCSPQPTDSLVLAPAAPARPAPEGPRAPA
Put plainly: (§1) Activity against human urotensin-2 receptor expressed in NIH3T3 cells. The format is cell-based. In short, it runs like this: (§2)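 R-SAT functional agonist assay. NIH-3T3 cells grown to 80% confluence in DMEM with 10% bovine calf serum, then transfected for 18 h with human UII receptor plus β-galactosidase marker. Cells frozen, thawed and plated in DMEM with 0.4% calf serum and 30% UltraCulture onto compound. Five-day incubation in 5% CO2, then reporter read at 420 nm. Eight doses in triplicate; pEC50 averaged over 2-6 determinations; efficacy normalized to UII as 100%.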

The next assay deals with T2, Urotensin-2 receptor (Homo sapiens, UniProt Q9UKP6).
T2 sequence (Q9UKP6 whole entry): T1 sequence (whole entry)
Described as §1. The format is cell-based. In short, it runs like this:
as §2

For `CN(C)CCC(NS(=O)(=O)c1ccc(-c2ccccc2)cc1)c1ccc(Cl)cc1` (configuration not stated), the “Log EC50” value in assay [1] is “inactive”. One may read the EC50 as the concentration that produces a half-maximal response. With `CN(C)CCC(OC(=O)Nc1ccc(Oc2ccccc2)cc1)c1ccc(Cl)cc1` (configuration not stated), the Efficacy in assay [1] is 107%. The compound further gave an EC50 on Urotensin-2 receptor of 191 nM. In the case of `CO[C@@H](C(=O)N[C@@H](CCN(C)C)c1ccc(Cl)cc1)c1ccccc1`, the Efficacy in assay [1] was found to be 165%. The compound further showed a concentration for a half-maximal effect (EC50) at Urotensin-2 receptor of 871 nM. `Cc1cc2c(cc1C)C(=O)OC(CCN(C)C)(c1ccc(Cl)cc1)C2` (configuration not stated) showed an Efficacy in assay [1] of 146%. Moreover, a half-maximal effect on Urotensin-2 receptor (EC50) was put at 135 nM.

In assay [1], `CN(C)CCC(NC(=O)Nc1ccc2ccccc2c1)c1ccc(Cl)cc1` (configuration not stated) came in with an Efficacy of 106%. The compound further gave an EC50 at Urotensin-2 receptor of 288 nM. In assay [1], `CN(C)CCC(OC(=O)Nc1ccc2ccccc2c1)c1ccc(Cl)cc1` (configuration not stated) displayed an Efficacy of 89%. In addition, a half-maximal response on Urotensin-2 receptor (EC50) required 525 nM. `Cc1ccc(COC(CCN(C)C)c2ccc(Cl)cc2)cc1` (configuration not stated): the “Log EC50” value in assay [1] is “inactive”. Turning to `COc1ccc(NC(=O)OC(CCN(C)C)c2ccc(Cl)cc2)cc1` (configuration not stated), the Efficacy in assay [1] turned out to be 170%. In addition, the EC50 at Urotensin-2 receptor is 1660 nM.

In assay [1], `CN(C)CC[C@@H](NC(=O)c1ccc(-c2ccccc2)cc1)c1ccc(Cl)cc1` registered an Efficacy of 96%. The same compound gave an EC50 on Urotensin-2 receptor of 1450 nM.

Compound `Cc1ccc(C)c(C(=O)OC(CCN(C)C)c2ccc(Cl)cc2)c1` (configuration not stated) came in with an Efficacy in assay [1] of 86%. In turn, `CN(C)CCC(OC(=O)c1cn(C)c2ccccc12)c1ccc(Cl)cc1` (configuration not stated) yielded an Efficacy in assay [1] of 104%. This compound also showed a half-maximal effective concentration (EC50) at Urotensin-2 receptor of 1510 nM. Compound `CN(C)CCC(OC(=O)Nc1ccc(-c2ccccc2)cc1)c1ccc(Cl)cc1` (configuration not stated) showed an Efficacy in assay [1] of 58%. This compound also showed an EC50 at Urotensin-2 receptor of 269 nM.

`Cc1ccc(C(=O)OC(CCN(C)C)c2ccc(Cl)cc2)cc1` (configuration not stated) displayed an Efficacy in assay [1] of 56%. Take `COc1ccccc1COC(CCN(C)C)c1ccc(Cl)cc1` (configuration not stated): the “Log EC50” value in assay [1] is “inactive”. In the case of `CN(C)CCC(NC(=O)NCc1ccccc1)c1ccc(Cl)cc1` (configuration not stated), the Efficacy in assay [1] stood at 179%. This compound gave an EC50 on Urotensin-2 receptor of 2000 nM. In the case of `Cc1ccccc1NC(=O)NC(CCN(C)C)c1ccc(Cl)cc1` (configuration not stated), the Efficacy in assay [1] is 175%. In assay [1], `COc1ccc(C(=O)NC(CCN(C)C)c2ccc(Cl)cc2)cc1` (configuration not stated) gave an Efficacy of 162%. `CN(C)CCC(OC(=O)c1ccc2ccccc2c1)c1ccc(Cl)cc1` (configuration not stated) displayed an Efficacy in assay [1] of 49%. Take `CN(C)CCC(OC(=O)Nc1ccc(C(F)(F)F)cc1)c1ccc(Cl)cc1` (configuration not stated): in assay [1], the Efficacy came to 94%. Further, a half-maximal effect on Urotensin-2 receptor (EC50) was put at 251 nM. In turn, `CN(C)CCC(OC(=O)c1ccc(C(F)(F)F)cc1)c1ccc(Cl)cc1` (configuration not stated) had an Efficacy in assay [1] of 47%. In addition, on Urotensin-2 receptor, the response was half-maximal at 1740 nM (EC50).

`CCc1ccccc1C(=O)OC(CCN(C)C)c1ccc(Cl)cc1` (configuration not stated) gave an Efficacy in assay [1] of 128%. Still for that read-out and setting: the result for `Cc1ccsc1C(=O)OC(CCN(C)C)c1ccc(Cl)cc1` (configuration not stated) reads 119%; that for `CN(C)CCC(NC(=O)c1ccccc1)c1ccc(Cl)cc1` (configuration not stated), 158%; that for `Cc1ccccc1C(=O)NC(CCN(C)C)c1ccc(Cl)cc1` (configuration not stated), 175%.

In assay [1], `Cc1cccc(C(=O)NC(CCN(C)C)c2ccc(Cl)cc2)c1C` (configuration not stated) gave an Efficacy of 159%. Compound `CN(C)CCC(NC(=O)Nc1ccc(C(C)(C)C)cc1)c1ccc(Cl)cc1` (configuration not stated) had an Efficacy in assay [1] of 103%. The compound further had an EC50 on Urotensin-2 receptor of 275 nM.

The compound `COc1cccc(NC(=O)NC(CCN(C)C)c2ccc(Cl)cc2)c1` (configuration not stated) had an Efficacy in assay [1] of 146%. In assay [1], `Cc1cccc(C(=O)OC(CCN(C)C)c2ccc(Cl)cc2)c1C` (configuration not stated) displayed an Efficacy of 91%. At Urotensin-2 receptor, this compound gave an EC50 of 1150 nM.

Compound `CN(C)CCC(OC(=O)c1ccc(-c2ccccc2)cc1)c1ccc(Cl)cc1` (configuration not stated) registered an Efficacy in assay [1] of 53%.

In the case of `CN(C)CCC(NC(=O)Nc1ccc(Oc2ccccc2)cc1)c1ccc(Cl)cc1` (configuration not stated), the Efficacy in assay [1] was determined as 108%. In addition, the EC50 on Urotensin-2 receptor was 110 nM. `CN(C)CCC(OC(=O)c1cccc2ccccc12)c1ccc(Cl)cc1` (configuration not stated): in assay [1], the Efficacy worked out at 95%. With `CN(C)CCC(NC(=O)c1ccc(N(C)C)cc1)c1ccc(Cl)cc1` (configuration not stated), the Efficacy in assay [1] was 150%. Still for that read-out and setting: the result for `Cc1cc(Br)ccc1C(=O)OC(CCN(C)C)c1ccc(Cl)cc1` (configuration not stated) reads 95%. In assay [1], `COc1cccc(C(=O)OC(CCN(C)C)c2ccc(Cl)cc2)c1C` (configuration not stated) showed an Efficacy of 88%. The compound also showed a concentration giving a half-maximal response (EC50) at Urotensin-2 receptor of 1950 nM. For `CN(C)CCC(NC(=O)Nc1ccc(C(F)(F)F)cc1)c1ccc(Cl)cc1` (configuration not stated) the same measures were 105% and 117 nM. In the case of `CN(C)CCC1(c2ccc(Cl)cc2)Cc2ccccc2C(=O)O1` (configuration not stated), in assay [1], the Efficacy stood at 133%. The EC50 on Urotensin-2 receptor is 1120 nM. In assay [1], `CN(C)CCC(OC(=O)NCc1ccccc1)c1ccc(Cl)cc1` (configuration not stated) displayed an Efficacy of 180%.

Regarding `Cc1ccc(C)c(C(=O)NC(CCN(C)C)c2ccc(Cl)cc2)c1` (configuration not stated), the Efficacy in assay [1] amounted to 164%. In assay [1], `Cc1cccc(Cl)c1C(=O)NC(CCN(C)C)c1ccc(Cl)cc1` (configuration not stated) gave an Efficacy of 105%.

`CN(C)CCC(OC(=O)Nc1ccc(C(C)(C)C)cc1)c1ccc(Cl)cc1` (configuration not stated) registered an Efficacy in assay [1] of 105%. The same compound gave a concentration for a half-maximal effect (EC50) at Urotensin-2 receptor of 1820 nM. `CN(C)CCC(NC(=O)Cc1ccccc1)c1ccc(Cl)cc1` (configuration not stated): the Efficacy in assay [1] is 155%.

In assay [1], `Cc1ccc(S(=O)(=O)NC(CCN(C)C)c2ccc(Cl)cc2)cc1` (configuration not stated) came in with an Efficacy of 74%.

Consider `COc1cccc(C(=O)NC(CCN(C)C)c2ccc(Cl)cc2)c1C` (configuration not stated), for which, in assay [1], the Efficacy was 179%. Consider `Cc1ccccc1C(=O)OC(CCN(C)C)c1ccc(Cl)cc1` (configuration not stated), for which, in assay [1], the Efficacy was 126%.

Take `COc1ccc(C(=O)OC(CCN(C)C)c2ccc(Cl)cc2)cc1` (configuration not stated): the Efficacy in assay [1] amounted to 84%. On Urotensin-2 receptor, this compound gave an EC50 of 2190 nM. Regarding `Cc1ccc(C(=O)NC(CCN(C)C)c2ccc(Cl)cc2)c(C)c1` (configuration not stated), the Efficacy in assay [1] is 147%. `Cc1c(Cl)cccc1C(=O)NC(CCN(C)C)c1ccc(Cl)cc1` (configuration not stated) showed an Efficacy in assay [1] of 142%.

As to `CN(C)CCC(OC(=O)c1cc2ccccc2n1C)c1ccc(Cl)cc1` (configuration not stated), the Efficacy in assay [1] came out at 73%. At Urotensin-2 receptor, this compound had an EC50 of 1380 nM. The compound `CN(C)CCC(NC(=O)c1ccc(-c2ccccc2)cc1)c1ccc(Cl)cc1` (configuration not stated) had an Efficacy in assay [1] of 116%. In assay [1], `CN(C)CCC(NC(=O)c1ccc(C(F)(F)F)cc1)c1ccc(Cl)cc1` (configuration not stated) showed an Efficacy of 115%. For the same compound, at Urotensin-2 receptor, the EC50 is 77.6 nM. `Cc1c(Cl)cccc1C(=O)OC(CCN(C)C)c1ccc(Cl)cc1` (configuration not stated) yielded an Efficacy in assay [1] of 118%. Turning to `Cc1cc(C)c(C(=O)NC(CCN(C)C)c2ccc(Cl)cc2)cc1C` (configuration not stated), the Efficacy in assay [1] came to 159%. As for `Cc1cc(C)c(C(=O)OC(CCN(C)C)c2ccc(Cl)cc2)cc1C` (configuration not stated), the Efficacy in assay [1] stood at 60%.

With `CN(C)CCC(NC(=O)c1ccc(Oc2ccccc2)cc1)c1ccc(Cl)cc1` (configuration not stated), in assay [1], the Efficacy was 89%. Regarding `CN(C)CCC(NC(=O)c1ccc2c(c1)OCO2)c1ccc(Cl)cc1` (configuration not stated), the Efficacy in assay [1] was 154%. Turning to `Cc1ccccc1NC(=O)OC(CCN(C)C)c1ccc(Cl)cc1` (configuration not stated), the Efficacy in assay [1] came to 176%.

For `CO[C@@H](C(=O)N[C@H](CCN(C)C)c1ccc(Cl)cc1)c1ccccc1`, in assay [1], the Efficacy was found to be 112%. At Urotensin-2 receptor, this compound showed an EC50 of 5010 nM. On to `CN(C)CCC(NS(=O)(=O)c1ccc2ccccc2c1)c1ccc(Cl)cc1` (configuration not stated), for which the “Log EC50” value in assay [1] is “inactive”. `CN(C)CCC(NC(=O)Nc1ccc(-c2ccccc2)cc1)c1ccc(Cl)cc1` (configuration not stated) returned an Efficacy in assay [1] of 91%. On Urotensin-2 receptor, this compound gave a 50% effective concentration (EC50) of 145 nM.

In turn, `CN(C)CC[C@H](NC(=O)c1ccc(-c2ccccc2)cc1)c1ccc(Cl)cc1` displayed an Efficacy in assay [1] of 116%. At Urotensin-2 receptor, this compound gave a concentration for a half-maximal effect (EC50) of 32.4 nM.

`CCc1ccccc1C(=O)N[C@@H](CCN(C)C)c1ccc(Cl)cc1`: the Efficacy in assay [1] is 140%. Moreover, the EC50 at Urotensin-2 receptor was 1020 nM. As to `COc1cccc(NC(=O)OC(CCN(C)C)c2ccc(Cl)cc2)c1` (configuration not stated), in assay [1], the Efficacy amounted to 136%.

Take `COc1ccc(NC(=O)NC(CCN(C)C)c2ccc(Cl)cc2)cc1` (configuration not stated): the Efficacy in assay [1] came to 195%. For the same compound, on Urotensin-2 receptor, the EC50 was 2000 nM.

`CN(C)CC[C@H](NC(=O)c1ccc2ccccc2c1)c1ccc(Cl)cc1` returned an Efficacy in assay [1] of 109%. The EC50 on Urotensin-2 receptor was 407 nM.
